For 25 compounds, inhibition and IC50 results are on record in ChEMBL document CHEMBL1926549, “First chemical feature-based pharmacophore modeling of potent retinoidal retinoic acid metabolism blocking agents (RAMBAs): identification of novel RAMBA scaffolds” (Eur J Med Chem, 2012).

In one assay the test system is Cricetinae. The assay can be described thus: Inhibition of CYP26 in hamster liver microsomes assessed as [11,12-[3H]ATRA metabolism at 100 nM treated 3 mins before [11,12,3H]ATRA addition measured after 30 mins by HPLC analysis. Conditions: Microsome. The essentials: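 Hamster liver microsomes (500 μg/mL stock) were used in 0.1 M phosphate buffer, pH 7.4, with NADPH (20 mM stock), MgCl2 and BSA. Inhibitor at 100 nM in DMSO was preincubated for 3 min at 37 °C. [11,12-3H]-ATRA was then added at 20 μM and incubated 30 min under oxygen at 37 °C. The reaction was stopped with formic acid, extracted with ethyl acetate/methanol/BHA, and radiolabelled polar metabolites were quantified by HPLC.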
For orientation: Liver microsomes are a subcellular fraction often used to study metabolism.
Usually inhibition stands for the relative decrease from the control value, in per cent. Take `COC(=O)CCCCCc1ccc(Cc2ccc(CCCCCC(=O)OC)cc2)cc1`: the inhibition came to 31.4%.
For `Cc1nc(N)nc(O)c1CCCNc1ccc(CCCCC2(CCl)OCCO2)cc1`, the inhibition came out at 29.4%.
Turning to `O=C(Nc1ccc(OCCCCCOc2ccccc2)cc1)C(F)(F)F`, the inhibition turned out to be 34.8%.
The same measure, in the same setting: the value for `Nc1nc(Cl)cc(NCCCCCCCCCCNc2cc(Cl)nc(N)n2)n1` was 32.7%.
The same measure, in the same setting: the value for `CCOC(=O)/C=C(\C)NCCSSCCN/C(C)=C/C(=O)OCC` was 54.7%; that for `Cc1cc(CC(C)C2CCC(C)C(c3ccc(O)c(C)c3)C2)ccc1O` (stereo not given) was 33.8%.
Still for that read-out and setting: the value for `COc1ccc(/C(C)=N/OC(=O)c2cc(OC)c(OC)c(OC)c2)cc1CSc1ccccn1` was 28.5%; that for `CCOc1cc(/C=N/N2CCN(/N=C/c3ccc(O)c(OCC)c3)CC2)ccc1O` was 34.3%.
On to `CCOC(=O)CCCCCCCCCCCCCCCCC(=O)OCC`, for which the inhibition came to 29.5%.
Same read-out and setting: the value for `O=C(Oc1ccc(CC/C=C/CCc2ccc(OC(=O)c3ccccc3)cc2)cc1)c1ccccc1` was 30.4%; that for `Cc1nc(N)nc(O)c1CCCNc1ccc(CCCCC(=O)CCl)cc1` was 42.8%.
Same read-out and setting: the value for `C/C(=N\CCCCCC/N=C(\C)c1cc(O)ccc1O)c1cc(O)ccc1O` was 22.2%; that for `CCCCCCC(CCCCCCCCCCC(=O)OC(C)(C)C)OC(C)=O` (stereo not given) was 36.2%; that for `CNC(=S)N/N=C(\C)CCCCCCCCCCCC/C(C)=N/NC(=S)NC` was 21.2%.
`C/C(=N\Cc1cccc(C/N=C(\C)c2ccccc2O)c1)c1ccccc1O`: the inhibition amounted to 38.6%.
The same measure, in the same setting: the value for `CC(SCCCCCCCCCCSC(C)C(=O)O)C(=O)O` (stereo not given) was 20.5%; that for `CCOC(=O)c1cnn(-c2ccc(Cc3ccc(-n4ncc(C(=O)OCC)c4C)cc3)cc2)c1C` was 49.8%; that for `COc1cc(/C=N/CCCC/N=C/c2cc(OC)c(OC)c(OC)c2)cc(OC)c1OC` was 27.3%.
The same measure, in the same setting: with `COC(=O)c1cc(OCC#CC#CCOc2ccc(O)c(C(=O)OC)c2)ccc1O` the figure was 17.9%; with `Nc1nc(Cl)cc(NCCCCCCCCNc2cc(Cl)nc(N)n2)n1`, 18.1%.

Test system in a further assay: not listed separately
Kind of assay: Inhibition of CYP26 in hamster liver microsomes assessed as [11,12-[3H]ATRA metabolism treated 3 mins before [11,12,3H]ATRA addition measured after 30 mins by HPLC analysis. Also noted: species or system Cricetinae, Microsome.
Conditions: not given
The term IC50 denotes the concentration needed to halve the response being measured. Turning to `COC(=O)/C=C(C)/C=C/C=C(C)/C=C/C1=C(C)C(n2cncn2)CCC1(C)C` (racemic), the IC50 was found to be 2 nM.
`CC1=C(/C=C/C(C)=C/C=C/C(C)=C/C(=O)O)C(C)(C)CCC1n1ccnc1` (racemic): the half-inhibitory concentration (IC50) worked out at 2.33 nM.
For the compound `CC1=C(/C=C/C(C)=C/C=C/C(C)=C/C(=O)n2ccnc2)C(C)(C)CCC1n1cncn1` (racemic), the 50% inhibitory concentration (IC50) is 0.05 nM.
Still for that read-out and setting: the value for `CC1=C(/C=C/C(C)=C/C=C/C(C)=C/C(=O)O)C(C)(C)CCC1n1cncn1` (racemic) was 5.84 nM; that for `COC(=O)/C=C(C)/C=C/C=C(C)/C=C/C1=C(C)C(n2ccnc2)CCC1(C)C` (racemic) was 0.009 nM.
